Results from ChEMBL document CHEMBL3817768, “Identification of a Chemical Probe for Family VIII Bromodomains through Optimization of a Fragment Hit” (J Med Chem, 2016).

Tests used:
Format in all cases: cell-based
Protein polybromo-1 [1] = molecular target: T1, Protein polybromo-1 (Homo sapiens, UniProt Q86U86); experiment: Binding affinity to human PB1 isoform 5 expressed in BL21 (DE3)-R3-BirA cells assessed as change in melting temperature at 10 uM by sypro-orange dye-based differential scanning fluorimetric analysis
Procedure, shortened: (§1)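 Thermal shift (DSF) screen of bromodomain proteins with compound at 10 μM; binding read as change in melting temperature (Tm shift).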

[2] = molecular target: T2, SWI/SNF-related matrix-associated actin-dependent regulator of chromatin subfamily A member 2 (Homo sapiens, UniProt P51531); experiment: Binding affinity to human SMARC2A expressed in BL21 (DE3)-R3-BirA cells assessed as change in melting temperature at 10 uM by sypro-orange dye-based differential scanning fluorimetric analysis; procedure, shortened: as §1
Protein polybromo-1 [3] = molecular target: T1, Protein polybromo-1; experiment: Binding affinity to human PB1 isoform 2 expressed in BL21 (DE3)-R3-BirA cells assessed as change in melting temperature at 10 uM by sypro-orange dye-based differential scanning fluorimetric analysis; procedure, shortened: as §1
Protein polybromo-1 [4] = molecular target: T1, Protein polybromo-1; experiment: Binding affinity to human PB1 isoform 4 expressed in BL21 (DE3)-R3-BirA cells assessed as change in melting temperature at 10 uM by sypro-orange dye-based differential scanning fluorimetric analysis; procedure, shortened: as §1
[5] = molecular target: T2, SWI/SNF-related matrix-associated actin-dependent regulator of chromatin subfamily A member 2; experiment: Binding affinity to human SMARC2B expressed in BL21 (DE3)-R3-BirA cells assessed as change in melting temperature at 10 uM by sypro-orange dye-based differential scanning fluorimetric analysis; procedure, shortened: as §1
Protein polybromo-1 [6] = molecular target: T1, Protein polybromo-1; experiment: Binding affinity to human PB1 isoform 3 expressed in BL21 (DE3)-R3-BirA cells assessed as change in melting temperature at 10 uM by sypro-orange dye-based differential scanning fluorimetric analysis; procedure, shortened: as §1
[7] = molecular target: SWI/SNF-related matrix-associated actin-dependent regulator of chromatin subfamily A member 4 (Homo sapiens, UniProt P51532); experiment: Binding affinity to human SMARCA4 expressed in BL21 (DE3)-R3-BirA cells assessed as change in melting temperature at 10 uM by sypro-orange dye-based differential scanning fluorimetric analysis; procedure, shortened: as §1
SWI/SNF-related matrix-associated actin-dependent regulator of chromatin subfamily A member 4, sequence (P51532 whole entry): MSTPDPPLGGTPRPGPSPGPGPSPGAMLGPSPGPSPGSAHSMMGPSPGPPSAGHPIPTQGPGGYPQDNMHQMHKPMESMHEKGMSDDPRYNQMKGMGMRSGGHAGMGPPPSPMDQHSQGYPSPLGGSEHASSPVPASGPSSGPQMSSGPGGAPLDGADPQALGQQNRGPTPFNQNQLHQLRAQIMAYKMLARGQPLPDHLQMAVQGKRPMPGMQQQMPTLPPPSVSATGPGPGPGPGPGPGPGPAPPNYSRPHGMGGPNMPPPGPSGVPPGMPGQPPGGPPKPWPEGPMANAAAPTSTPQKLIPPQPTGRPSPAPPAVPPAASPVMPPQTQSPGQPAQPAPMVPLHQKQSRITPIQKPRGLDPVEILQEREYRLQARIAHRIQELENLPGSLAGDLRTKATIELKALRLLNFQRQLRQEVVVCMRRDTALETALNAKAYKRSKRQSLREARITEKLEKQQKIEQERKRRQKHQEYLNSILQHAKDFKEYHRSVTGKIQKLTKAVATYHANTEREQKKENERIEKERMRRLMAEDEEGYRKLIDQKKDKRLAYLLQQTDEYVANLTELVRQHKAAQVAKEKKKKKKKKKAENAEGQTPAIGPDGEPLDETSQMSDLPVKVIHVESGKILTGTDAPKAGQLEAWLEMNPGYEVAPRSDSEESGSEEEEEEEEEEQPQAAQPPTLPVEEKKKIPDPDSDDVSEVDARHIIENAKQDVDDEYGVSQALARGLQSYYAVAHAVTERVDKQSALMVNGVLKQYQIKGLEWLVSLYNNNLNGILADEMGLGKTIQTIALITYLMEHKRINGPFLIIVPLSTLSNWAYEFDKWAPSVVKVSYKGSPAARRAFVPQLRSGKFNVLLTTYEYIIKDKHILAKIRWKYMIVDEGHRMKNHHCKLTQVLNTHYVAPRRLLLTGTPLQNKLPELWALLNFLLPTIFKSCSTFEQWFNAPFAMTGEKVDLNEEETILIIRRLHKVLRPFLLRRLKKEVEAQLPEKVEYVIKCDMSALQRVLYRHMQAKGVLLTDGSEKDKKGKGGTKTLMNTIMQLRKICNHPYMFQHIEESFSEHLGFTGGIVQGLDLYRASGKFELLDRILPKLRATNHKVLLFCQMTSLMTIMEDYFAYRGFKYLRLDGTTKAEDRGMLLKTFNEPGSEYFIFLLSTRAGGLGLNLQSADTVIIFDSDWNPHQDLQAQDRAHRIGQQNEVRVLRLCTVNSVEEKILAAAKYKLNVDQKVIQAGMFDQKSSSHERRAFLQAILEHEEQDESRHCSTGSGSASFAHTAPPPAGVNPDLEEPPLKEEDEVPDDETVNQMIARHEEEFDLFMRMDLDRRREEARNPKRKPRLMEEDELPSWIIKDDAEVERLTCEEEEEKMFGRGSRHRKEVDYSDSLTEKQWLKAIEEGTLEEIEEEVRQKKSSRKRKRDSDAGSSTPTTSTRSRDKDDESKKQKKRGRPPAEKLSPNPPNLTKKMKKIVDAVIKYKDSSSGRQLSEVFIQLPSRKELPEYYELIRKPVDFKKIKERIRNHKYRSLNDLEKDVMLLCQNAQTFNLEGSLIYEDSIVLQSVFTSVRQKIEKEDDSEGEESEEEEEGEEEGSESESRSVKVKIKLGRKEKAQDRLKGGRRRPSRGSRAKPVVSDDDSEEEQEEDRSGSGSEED

T1 sequence (Q86U86 whole entry, canonical isoform): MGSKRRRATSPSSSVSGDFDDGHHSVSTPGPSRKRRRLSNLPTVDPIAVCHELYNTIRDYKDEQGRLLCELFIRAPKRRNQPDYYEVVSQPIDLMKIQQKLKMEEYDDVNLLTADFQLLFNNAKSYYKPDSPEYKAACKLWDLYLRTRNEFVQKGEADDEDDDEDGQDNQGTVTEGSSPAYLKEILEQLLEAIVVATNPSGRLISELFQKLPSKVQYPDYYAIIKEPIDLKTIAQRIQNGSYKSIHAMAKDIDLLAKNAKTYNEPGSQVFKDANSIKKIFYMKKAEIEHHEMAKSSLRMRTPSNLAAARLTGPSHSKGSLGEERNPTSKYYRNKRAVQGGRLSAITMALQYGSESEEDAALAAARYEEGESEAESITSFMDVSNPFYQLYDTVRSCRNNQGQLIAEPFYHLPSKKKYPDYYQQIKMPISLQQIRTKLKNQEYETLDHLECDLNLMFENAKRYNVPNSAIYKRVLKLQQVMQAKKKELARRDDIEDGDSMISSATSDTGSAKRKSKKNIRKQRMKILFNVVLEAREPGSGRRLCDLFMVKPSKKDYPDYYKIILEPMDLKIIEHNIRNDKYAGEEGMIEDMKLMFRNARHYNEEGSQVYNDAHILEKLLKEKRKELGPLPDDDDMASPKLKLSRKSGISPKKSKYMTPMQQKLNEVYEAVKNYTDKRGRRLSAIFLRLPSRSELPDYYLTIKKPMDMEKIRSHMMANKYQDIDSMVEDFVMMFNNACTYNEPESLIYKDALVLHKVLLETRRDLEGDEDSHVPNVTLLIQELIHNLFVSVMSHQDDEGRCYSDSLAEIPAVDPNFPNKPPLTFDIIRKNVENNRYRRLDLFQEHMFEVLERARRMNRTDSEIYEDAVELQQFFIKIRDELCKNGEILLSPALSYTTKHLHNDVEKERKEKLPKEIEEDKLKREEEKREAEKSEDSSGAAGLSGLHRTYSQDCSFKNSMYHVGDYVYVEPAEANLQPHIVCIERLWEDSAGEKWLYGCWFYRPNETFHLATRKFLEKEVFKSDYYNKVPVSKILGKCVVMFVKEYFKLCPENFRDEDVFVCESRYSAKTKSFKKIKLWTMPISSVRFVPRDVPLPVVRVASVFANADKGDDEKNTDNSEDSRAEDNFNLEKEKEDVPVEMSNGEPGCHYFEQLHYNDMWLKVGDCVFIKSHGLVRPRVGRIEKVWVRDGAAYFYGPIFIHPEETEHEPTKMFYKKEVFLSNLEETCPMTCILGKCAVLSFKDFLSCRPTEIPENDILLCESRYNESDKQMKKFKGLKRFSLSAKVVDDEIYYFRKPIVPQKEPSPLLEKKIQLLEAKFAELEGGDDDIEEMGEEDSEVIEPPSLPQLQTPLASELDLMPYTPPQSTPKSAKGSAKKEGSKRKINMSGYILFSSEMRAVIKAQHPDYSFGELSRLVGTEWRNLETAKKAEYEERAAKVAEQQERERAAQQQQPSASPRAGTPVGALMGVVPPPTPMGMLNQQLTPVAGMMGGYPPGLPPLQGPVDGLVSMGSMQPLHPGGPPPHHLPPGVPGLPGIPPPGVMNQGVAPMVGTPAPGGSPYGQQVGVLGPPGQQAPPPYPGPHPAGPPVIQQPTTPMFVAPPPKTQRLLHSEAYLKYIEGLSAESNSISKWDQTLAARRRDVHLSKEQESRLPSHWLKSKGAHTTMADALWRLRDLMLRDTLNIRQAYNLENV
T2 sequence (P51531 whole entry, canonical isoform): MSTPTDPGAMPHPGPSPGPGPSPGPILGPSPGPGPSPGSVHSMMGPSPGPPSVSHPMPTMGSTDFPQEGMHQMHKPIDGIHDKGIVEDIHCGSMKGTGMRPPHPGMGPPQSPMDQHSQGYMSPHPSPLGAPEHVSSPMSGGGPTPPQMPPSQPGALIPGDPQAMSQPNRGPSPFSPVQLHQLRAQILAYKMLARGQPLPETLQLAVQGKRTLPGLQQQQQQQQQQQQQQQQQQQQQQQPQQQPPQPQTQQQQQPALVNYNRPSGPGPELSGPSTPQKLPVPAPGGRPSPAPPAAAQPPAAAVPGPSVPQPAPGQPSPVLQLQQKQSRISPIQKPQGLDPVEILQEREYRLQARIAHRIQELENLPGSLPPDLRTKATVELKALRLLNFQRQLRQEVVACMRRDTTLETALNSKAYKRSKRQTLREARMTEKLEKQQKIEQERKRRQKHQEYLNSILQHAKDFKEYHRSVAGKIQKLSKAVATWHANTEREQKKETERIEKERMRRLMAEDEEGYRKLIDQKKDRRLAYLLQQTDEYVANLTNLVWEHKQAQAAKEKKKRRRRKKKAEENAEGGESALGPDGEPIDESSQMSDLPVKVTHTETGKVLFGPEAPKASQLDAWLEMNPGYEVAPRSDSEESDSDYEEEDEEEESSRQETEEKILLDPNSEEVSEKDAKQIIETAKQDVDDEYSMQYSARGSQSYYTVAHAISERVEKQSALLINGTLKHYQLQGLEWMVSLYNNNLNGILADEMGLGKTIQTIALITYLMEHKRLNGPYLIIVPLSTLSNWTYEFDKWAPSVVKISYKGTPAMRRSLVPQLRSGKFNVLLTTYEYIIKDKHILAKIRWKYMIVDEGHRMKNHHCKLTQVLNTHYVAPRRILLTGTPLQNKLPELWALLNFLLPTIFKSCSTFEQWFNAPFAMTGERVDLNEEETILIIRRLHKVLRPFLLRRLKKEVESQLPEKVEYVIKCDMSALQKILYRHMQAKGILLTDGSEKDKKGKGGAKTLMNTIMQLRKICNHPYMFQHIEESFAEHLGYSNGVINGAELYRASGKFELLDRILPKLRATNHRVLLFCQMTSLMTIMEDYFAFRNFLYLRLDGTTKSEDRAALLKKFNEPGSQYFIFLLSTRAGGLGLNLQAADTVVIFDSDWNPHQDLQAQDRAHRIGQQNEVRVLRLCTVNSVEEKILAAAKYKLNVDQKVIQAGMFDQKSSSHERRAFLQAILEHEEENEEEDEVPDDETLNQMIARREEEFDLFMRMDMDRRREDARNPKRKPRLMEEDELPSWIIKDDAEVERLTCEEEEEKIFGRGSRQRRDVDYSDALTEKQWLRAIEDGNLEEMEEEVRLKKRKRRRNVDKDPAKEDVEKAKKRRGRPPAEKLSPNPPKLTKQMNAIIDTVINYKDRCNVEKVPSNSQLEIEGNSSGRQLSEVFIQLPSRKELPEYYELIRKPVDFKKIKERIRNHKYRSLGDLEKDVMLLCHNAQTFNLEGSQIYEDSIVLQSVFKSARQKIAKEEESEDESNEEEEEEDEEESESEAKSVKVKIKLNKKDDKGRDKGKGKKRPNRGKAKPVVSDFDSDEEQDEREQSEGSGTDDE

Row | SMILES | ΔTm (Protein polybromo-1 [1]) | ΔTm [2] | ΔTm (Protein polybromo-1 [3]) | ΔTm (Protein polybromo-1 [4]) | ΔTm [5] | ΔTm (Protein polybromo-1 [6]) | ΔTm [7]
1 | O=C(/C=C/N1CCc2c(ccnc2N[C@H]2CC[C@H](O)CC2)C1)c1ccccc1O | 8.3 °C | 5.4 °C | 2.5 °C | 0.4 °C | 2.4 °C | 1.1 °C | 6.1 °C
2 | O=C(/C=C/N1CCN(c2ncccn2)CC1)c1ccccc1O | 4.6 °C | 2.9 °C | 0.7 °C | 0.6 °C | 1.1 °C | 0.3 °C | 2.9 °C
3 | O=C(/C=C/N1CCC(c2cc[nH]n2)CC1)c1ccccc1O | 6.9 °C | 8.2 °C | 3.2 °C | 1 °C | 3.9 °C | 1.8 °C | 6.3 °C
4 | CN(C)/C=C/C(=O)c1ccccc1O | 4.9 °C | 4.8 °C | 2 °C | 0.7 °C | 2 °C | 0.5 °C | 3.3 °C
5 | O=C(/C=C/N1CCc2cn[nH]c2C1)c1ccccc1O | 7.8 °C | 7.8 °C | 4.1 °C | 1.2 °C | 4.8 °C | 1.7 °C | 7 °C
6 | COc1cccc(C(=O)/C=C/N2CCCC2)c1O | 0.4 °C | 0.7 °C | 0.1 °C | 0.3 °C | -0.4 °C | 0 °C | 0.7 °C
7 | CN(C)c1ncnc2c1CCN(/C=C/C(=O)c1ccccc1O)C2 | 5.1 °C | 4.1 °C | 3.5 °C | 1.2 °C | 2.2 °C | 1.3 °C | 3.4 °C
8 | O=C(/C=C/N1CC2CCC(CC2)C1)c1ccccc1O | 6.6 °C | 5.1 °C | 5.2 °C | 2 °C | 2 °C | 3.3 °C | 3.8 °C
